In ChEMBL document CHEMBL4765302, “Design, synthesis and biological evaluation of novel histone deacetylase1/2 (HDAC1/2) and cyclin-dependent Kinase2 (CDK2) dual inhibitors against malignant cancer” (Eur J Med Chem, 2020):
Active and inactive are the calls of the source. The rule behind the calls is not given here.

Key:
HepG2 [1] = assay: Antiproliferative activity against human HepG2 cells assessed as reduction in cell growth at 2 uM incubated for 72 hrs by CCK-8 assay relative to control; assay type: functional
HCT-116 [2] = assay: Induction of apoptosis in human HCT-116 cells assessed as viable cells at 1 uM incubated for 48 hrs by annexin V-FITC and PI staining based flow cytometry (reference value: 93.9 %); assay type: functional; settings: read-out: Activity
HeLa [3] = assay: Induction of apoptosis in human HeLa cells assessed as late apoptotic cells at 0.5 uM incubated for 48 hrs by annexin V-FITC and PI staining based flow cytometry (reference value: 0.870 %); assay type: functional
[4] = AUC (0 to t) in ICR mouse at 4 mg/kg, iv measured upto 24 hrs by LC-MS/MS analysis; assay type: ADME, organism-based; parameters: route intravenous, dose 4 mg/kg, time <=24; settings: in vivo
Procedure, shortened: (§1)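 Male ICR mice (N=9). Single dose, either 4 mg/kg intravenous or 20 mg/kg intraperitoneal. Parameters derived: T1/2, Tmax, Cmax, AUC0-t, MRT0-t and CL, with F for the intraperitoneal arm.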

NCI-H460 [5] = assay: Induction of apoptosis in human NCI-H460 cells assessed as viable cells at 1 uM incubated for 48 hrs by annexin V-FITC and PI staining based flow cytometry (reference value: 90.4 %); assay type: functional; settings: read-out: Activity
NCI-H460 [6] = assay: Antiproliferative activity against human H460 cells assessed as reduction in cell growth at 2 uM incubated for 72 hrs by CCK-8 assay relative to control; assay type: functional
NCI-H460 [7] = assay: Cytotoxicity against human NCI-H460 cells assessed as effect on cell morphology at 0.5 to 8 micromol incubated for 48 hrs by microscopic analysis; assay type: functional, cell-based; settings: dose 0.5-8 µmol
Procedure, shortened: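 Five cancer cell lines treated with compound or DMSO (0.1 %) for 48 h. Morphology inspected by light microscopy at 10× objective.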

HCT-116 [8] = assay: Antitumor activity against human HCT-116 cells xenografted in Balb/c mouse assessed as tumor growth inhibition at 25 mg/kg, ip administered for 21 days and measured on day 21 relative to control; assay type: functional; settings: HCT-116, ip, 504 h, time 21 day, read-out: GI
Procedure, shortened: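 HCT116 xenografts in BALB/c nude mice. Dosing started when tumours reached 100–300 mm³: intraperitoneal injection once daily for 21 days at 25, 50 or 100 mg/kg, versus blank. Body weight monitored. Tumour growth inhibition computed against blank.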

HepG2 [9] = assay: Antiproliferative activity against human HepG2 cells assessed as reduction in cell growth at 8 uM incubated for 72 hrs by CCK-8 assay relative to control; assay type: functional
A-375 [10] = assay: Induction of apoptosis in human A-375 cells assessed as viable cells at 2 uM incubated for 48 hrs by annexin V-FITC and PI staining based flow cytometry (reference value: 96.3 %); assay type: functional; settings: read-out: Activity
A-375 [11] = assay: Antiproliferative activity against human A-375 cells assessed as reduction in cell growth incubated for 72 hrs by CCK-8 assay; assay type: functional, cell-based; settings: A-375, 72 h
Procedure, shortened: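 IC50 by CCK-8 assay across five solid-tumour lines (HCT116, HepG2, H460, HeLa, A375). Run only for compounds chosen after the single-concentration screen, with CS055 and roscovitine as references.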

[12] = Clearance in ICR mouse at 4 mg/kg, iv measured upto 24 hrs by LC-MS/MS analysis; assay type: ADME, organism-based; settings: in vivo; procedure, shortened: as §1
HeLa [13] = assay: Induction of apoptosis in human HeLa cells assessed as early apoptotic cells at 1 uM incubated for 48 hrs by annexin V-FITC and PI staining based flow cytometry (reference value: 0.528 %); assay type: functional
HeLa [14] = assay: Induction of apoptosis in human HeLa cells assessed as viable cells at 1 uM incubated for 48 hrs by annexin V-FITC and PI staining based flow cytometry (reference value: 98.5 %); assay type: functional; settings: read-out: Activity
HCT-116 [15] = assay: Induction of apoptosis in human HCT-116 cells assessed as early apoptotic cells at 0.5 uM incubated for 48 hrs by annexin V-FITC and PI staining based flow cytometry (reference value: 4.14 %); assay type: functional
HeLa [16] = assay: Induction of apoptosis in human HeLa cells assessed as late apoptotic cells at 1 uM incubated for 48 hrs by annexin V-FITC and PI staining based flow cytometry (reference value: 0.870 %); assay type: functional
NCI-H460 [17] = assay: Induction of apoptosis in human NCI-H460 cells assessed as early apoptotic cells at 1 uM incubated for 48 hrs by annexin V-FITC and PI staining based flow cytometry (reference value: 2.88 %); assay type: functional

AUC(0-t) at 24 h [4]: 2850 ng·h/mL
IC50 (A-375 [11]): 470 nM
clearance [12]: 23.3 mL/min/kg
SMILES: Cc1ccc(Nc2nc(Cl)nc3c2ncn3Cc2ccc(C(=O)Nc3ccccc3N)cc2)cc1
inhibition at 2 µM (HepG2 [1]): 76.2%
viability at 1 µM (HCT-116 [2]): 13.3%
Activity (HeLa [3]): 5.47%
viability at 1 µM (NCI-H460 [5]): 63.1%
inhibition at 2 µM (NCI-H460 [6]): 67.3%
Activity (NCI-H460 [7]): Active
inhibition in vivo at 25 mg/kg (HCT-116 [8]): 28%
inhibition at 8 µM (HepG2 [9]): 82%
viability at 2 µM (A-375 [10]): 7.6%
Activity (HeLa [13]): 5.85%
viability at 1 µM (HeLa [14]): 85.2%
Activity (HCT-116 [15]): 60.7%
Activity (HeLa [16]): 8.63%
Activity (NCI-H460 [17]): 18.6%
